pIC50: −log10 of the molar value.
Tested on: HL-60
Assay: Growth inhibition of human HL60 cells after 3 days by MTT assay
Assay type: functional, cell-based
Settings: HL-60, 72 h
How it was run: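 HL-60 human leukemia cells, […], seeded at 4000-5000 cells/well and […] before compound addition. Compounds tested at 0.01, 0.1, 1, 10 and 100 µg/mL for 3 days. MTT (5 mg/mL) added, formazan dissolved in DMSO after 4 h, OD read at 570 nm. Growth inhibition (%) = (OD_control − OD_treated)/OD_control × 100. Doxorubicin served as positive control.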

Compound	pIC50
CCC[C@H](CC/C=C/C=C/C#CC#C/C=C\CO)OC(C)=O [ACETYLBUPLEUROTOXIN]	4.96
CCCCCC/C=C/C=C/C#C/C=C/C=C/COC(C)=O	4.96
CCCCCCC/C=C\CC#C/C=C/C=C/COC(C)=O	4.96
OC/C=C\C#CC#CC/C=C\CCCCCCCCO	< 5.00
OC/C=C/C=C/C#CC/C=C\CCCCCCCCO	< 5.00
CCC[C@H](O)CC/C=C/C=C/C#CC#C/C=C\COC(C)=O	5.03
CCCC/C=C/C=C/C#CC#C/C=C\CO	4.96
CC(=O)OC/C=C/C=C/C#CC/C=C\CCCCCCCCOC(C)=O	< 5.00
CCCCCCC/C=C\CC#CC#C/C=C\CO	4.96
CCC[C@H](O)CC/C=C/C=C/C#CC#C/C=C\CO [BUPLEUROTOXIN]	5.31
CCCC(=O)CC/C=C/C=C/C#CC#C/C=C\CO [BUPLEURONOL]	4.96
CCCCC/C=C\CC#CC#C/C=C\CO	4.96
CCCCCC/C=C/C=C/C#CC#C/C=C\CO	4.96

— ChEMBL document CHEMBL1154823, “Polyacetylenes from Bupleurum longiradiatum” (J Nat Prod, 2009)
